From ChEMBL document CHEMBL3784994, “Systematic comparison of the mono-, dimethyl- and trimethyl 3-hydroxy-4(1H)-pyridones - Attempted optimization of the orally active iron chelator, deferiprone” (Eur J Med Chem, 2016) come the findings set out here.

A word on the logP: it is the decadic logarithm of the partition coefficient of the neutral form, usually between octanol and water. Low values mean lower lipophilicity, high ones higher lipophilicity.

The subject of series [1] is Liver microsome. The series is described as follows: Drug metabolism in human liver microsomes assessed as glucuronidation at 10 uM after 24 hrs by mass spectrophotometry in presence of NADPH and UDPGA. In kind it is ADME. Put shortly:
(§1)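 Pooled mixed-gender human liver microsomes (1 mg/mL) with 10 µM hydroxypyridinone in 100 mM PBS, with NADPH and UDPGA systems. Incubated at 37°C for 24 h with gentle shaking, in triplicate; the blank omitted microsomes. Stopped with 4% phosphoric acid and internal standard added, then centrifuged. Cation-exchange SPE, then UPLC–tandem MS on C18 to identify metabolites and quantify % metabolized.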
For orientation: Liver microsomes are a subcellular fraction often used to study metabolism.

Series [2] can be described thus: Octanol-water partition coefficient, log P of the compound by shake-flask method. In kind it is physicochemical. In a few lines:
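Shake-flask partition between n-octanol and 25 mM MOPS, pH 7.4, at 25°C. Buffered solution and octanol were mixed at different ratios, stirred vigorously for 15 s, and separated by centrifugation. Aqueous UV absorbance was read before and after partition. P = (A0−A1)Vaq/(A1Vo).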

Series [3] can be described thus: Binding affinity to iron(3) assessed as pFe3+ values after 5 mins. In a few lines: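 Spectrophotometric titration of ligand with iron(III) in 0.1 M KCl, using a 50 mm path cuvette. KOH was added in 0.1 pH unit steps. After readings were stable (<0.001 pH unit over 3 s), there was a 5 min equilibration, then the spectrum was recorded. Constants were fitted with pHab. pFe3+ was computed at total Fe3+ 1 µM, total ligand 10 µM, pH 7.4.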

The nature of series [4]: Binding affinity to iron(3) assessed as pFe3+ values after 10 to 30 mins.
Series [5] deals with Liver microsome. The series is described as follows: Drug metabolism in human liver microsomes assessed as hydroxylation at 10 uM after 24 hrs by mass spectrophotometry in presence of NADPH and UDPGA. Type of series: ADME. In a few lines:
as §1

Turning to `Cc1[nH]cc(C)c(=O)c1O`, the Drug metabolism entry in the series on Liver microsome [1] is “metabolite_detected”. The logP in series [2] is -0.13. In addition, in series [3], the Activity is 19.2.

As for `COc1c[nH]cc(CN(C)C)c1=O`, in series [2], the logP was -0.85.

In the case of `Cc1cn(C)cc(O)c1=O`, the Drug metabolism result in the series on Liver microsome [1] is listed as “metabolite_detected”. Further, the logP in series [2] is -0.93. Besides, the Activity in series [3] is 20.5.

Regarding `Cn1ccc(=O)c(O)c1F`, in series [2], the logP was -0.85.

As for `Cn1cc(O)c(=O)c(F)c1`, the logP in series [2] is -0.85.

Consider `Cc1cc(=O)c(O)cn1C`, for which, in the series with Liver microsome [1], the Drug metabolism entry is on record as “metabolite_detected”. Moreover, the logP in series [2] was -1.19. The Activity in series [3] amounted to 20.4.

Turning to `Cc1cc(=O)c(O)c[nH]1`, the logP in series [2] was -0.73. Further, the Activity in series [3] turned out to be 20.1.

Regarding `Cn1cc(O)c(=O)cn1`, the Activity in series [4] stood at 17.2. In addition, the logP in series [2] is -0.85.

Take `COc1cn(C)cc(C)c1=O`: the logP in series [2] is -0.85.

As to `COc1c[nH]ccc1=O`, the logP in series [2] was -0.85.

On to `Cc1cn(C)c(C)c(O)c1=O`, for which the Drug metabolism entry in the series on Liver microsome [1] is reported as “metabolite_detected”. In addition, the logP in series [2] was -0.51. Also, the Activity in series [3] came to 19.7.

For `Cc1c[nH]cc(O)c1=O`, the Drug metabolism result in the series on Liver microsome [5] and in the series on Liver microsome [1] was “metabolite_detected” in each case. Moreover, in series [2], the logP is -0.59. Also, in series [3], the Activity stood at 20.1.

On to `Cc1cc(=O)c(F)c[nH]1`, for which the logP in series [2] is -0.51.

With `COc1c[nH]cc(C)c1=O`, in series [2], the logP was -0.51.

`Cc1nccc(O)c1O`: the Drug metabolism result in the series on Liver microsome [5] and in the series with Liver microsome [1] was “metabolite_detected” each time. The logP in series [2] is -0.58. Besides, in series [3], the Activity was determined as 20.2.

As for `Cc1c(O)c(=O)ccn1C` [DEFERIPRONE], the Drug metabolism entry in the series with Liver microsome [5] and in the series with Liver microsome [1] was “metabolite_detected” in each case. Besides, the Activity stood at 20.6 in series [4] and 20.7 in series [3].

For `Cn1ccc(=O)c(O)n1`, the Activity in series [4] was determined as 14.8. Also, the logP in series [2] was -0.85.
